Test [1] addresses T1, Adrenergic receptor alpha-1 (Rattus norvegicus, UniProt P15823+P23944+P43140).
T1 sequence (P15823 whole entry): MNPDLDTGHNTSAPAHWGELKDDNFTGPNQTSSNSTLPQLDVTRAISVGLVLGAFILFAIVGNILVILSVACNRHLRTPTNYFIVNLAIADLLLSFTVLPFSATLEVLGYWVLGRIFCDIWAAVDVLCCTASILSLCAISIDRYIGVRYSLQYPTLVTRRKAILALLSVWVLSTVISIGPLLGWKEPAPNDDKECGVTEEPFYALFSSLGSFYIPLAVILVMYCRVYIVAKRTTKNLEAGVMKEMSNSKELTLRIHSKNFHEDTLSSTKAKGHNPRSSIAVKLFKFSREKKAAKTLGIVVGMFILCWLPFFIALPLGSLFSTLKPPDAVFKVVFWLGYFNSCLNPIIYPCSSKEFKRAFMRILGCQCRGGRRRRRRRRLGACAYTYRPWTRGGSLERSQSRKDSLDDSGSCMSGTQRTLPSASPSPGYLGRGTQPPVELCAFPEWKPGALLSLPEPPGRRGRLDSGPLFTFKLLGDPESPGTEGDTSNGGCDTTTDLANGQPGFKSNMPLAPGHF
T1 sequence (P23944 whole entry): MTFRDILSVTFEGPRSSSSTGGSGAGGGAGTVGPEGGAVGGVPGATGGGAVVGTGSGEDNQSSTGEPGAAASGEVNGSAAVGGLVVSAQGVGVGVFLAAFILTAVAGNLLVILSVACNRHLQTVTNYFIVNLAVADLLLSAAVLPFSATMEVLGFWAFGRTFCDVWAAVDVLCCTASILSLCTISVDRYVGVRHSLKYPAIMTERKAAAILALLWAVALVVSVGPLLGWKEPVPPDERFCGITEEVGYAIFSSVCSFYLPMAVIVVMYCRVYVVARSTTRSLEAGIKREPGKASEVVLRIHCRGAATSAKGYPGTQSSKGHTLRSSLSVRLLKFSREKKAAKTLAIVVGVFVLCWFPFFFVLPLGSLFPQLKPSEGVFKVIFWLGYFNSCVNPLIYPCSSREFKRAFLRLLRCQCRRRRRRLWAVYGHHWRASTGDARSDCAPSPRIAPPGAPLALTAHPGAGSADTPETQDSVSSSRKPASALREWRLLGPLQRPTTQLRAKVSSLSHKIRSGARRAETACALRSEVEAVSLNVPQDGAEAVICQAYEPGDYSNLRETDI
T1 sequence (P43140 whole entry): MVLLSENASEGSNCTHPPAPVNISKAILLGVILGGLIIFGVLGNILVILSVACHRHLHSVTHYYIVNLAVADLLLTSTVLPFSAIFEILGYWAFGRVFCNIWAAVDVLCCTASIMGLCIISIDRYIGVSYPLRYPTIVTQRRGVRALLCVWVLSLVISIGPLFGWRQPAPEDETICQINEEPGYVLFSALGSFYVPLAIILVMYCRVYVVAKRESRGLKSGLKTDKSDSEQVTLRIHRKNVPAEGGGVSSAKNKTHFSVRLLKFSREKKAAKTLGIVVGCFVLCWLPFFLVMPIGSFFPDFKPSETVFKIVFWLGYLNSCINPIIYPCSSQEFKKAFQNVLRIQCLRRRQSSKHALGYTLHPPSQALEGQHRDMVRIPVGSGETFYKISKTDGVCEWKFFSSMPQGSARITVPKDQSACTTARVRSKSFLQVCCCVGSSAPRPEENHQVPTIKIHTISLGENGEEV
Briefly: Displacement of [3H]prazosin from Alpha-1 adrenergic receptor of whole rat brain membranes. Type of test: cell membranes, Membrane. The essentials:
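α1 adrenoceptor binding measured as displacement of [3H]prazosin from whole rat brain membranes. Five test-drug concentrations spanning three decades in triplicate, two full curves; IC50 from log concentration-effect curves, logarithmic mean of at least two determinations.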

The target in another test is D(2) dopamine receptor (Rattus norvegicus, UniProt P61169). Briefly: Displacement of [3H]-spiperone from Dopamine receptor D2 from rat striatal membranes. Type of test: cell membranes, Membrane. The essentials:
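[3H]spiperone displacement from rat striatal membranes (D2). Five test-drug concentrations over three decades, in triplicate, two full curves; IC50 from log concentration-effect curves, reported as logarithmic mean of at least two determinations.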

For test [2], the system named is Rattus norvegicus. Briefly: Compound was evaluated for the inhibition of quipazine-induced head twitches after 2 hr (administered subcutaneously); 0.012-0.095. Format: functional. The note with it: sc.
In test [3] the test system is Rattus norvegicus. Briefly: Compound was evaluated for the inhibition of pergolide-induced reactions after 2 hr (administered subcutaneously); 12-50. Format: functional. As to conditions: sc. The essentials: (§1)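 Male Wistar rats with unilateral 6-OHDA lesions; test drug sc 2 h before pergolide (0.05 µmol/kg sc) to induce contralateral circling. Effect of each dose expressed as percent of mean of control sessions 1 week before and 1 week after, per rat; at least four rats per dose; ED50 by log-probit analysis.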

In test [4] the target is Serotonin 2 (5-HT2) receptor (Rattus norvegicus, UniProt P30994+P08909+P14842). Briefly: Displacement of [3H]ketanserin from 5-hydroxytryptamine 2 receptor from rat cortical membranes. Type of test: cell membranes, Membrane. The essentials: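 [3H]ketanserin displacement from rat cortical membranes (5-HT2). Five concentrations across three decades in triplicate, two full curves; IC50 estimated on a log-concentration scale, given as logarithmic mean of at least two determinations.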

Test [5] deals with Rattus norvegicus. Briefly: Compound was evaluated for the inhibition of quipazine-induced head twitches after 24 hr (administered perorally); 0.0091-0.16. The note with it: po.
In test [6] the test system is Rattus norvegicus. Briefly: Compound was evaluated for the inhibition of quipazine-induced head twitches after 2 hr (administered subcutaneously); 0.056-0.18. Type of test: functional. As to conditions: sc.
In test [7] the test system is Rattus norvegicus. Briefly: Compound was evaluated for the inhibition of quipazine-induced head twitches after 24 hr (administered subcutaneously); 0.35-2.7. Format: functional. The note with it: sc.
In test [8] the test system is Rattus norvegicus. Briefly: Compound was evaluated for the inhibition of pergolide-induced reactions after 2 hr (administered subcutaneously). Format: functional. The note with it: sc. A digest of the protocol:
as §1

For test [9], the species on record is Mus musculus. Briefly: Compound was evaluated for the inhibition of isolation-induced aggression at a threshold of 180 seconds.
Test [10] is filed under the species Mus musculus. Briefly: Compound was evaluated for the inhibition of isolation-induced aggression at a threshold of, 90 seconds.
Test [11] deals with T2, Alpha-1A adrenergic receptor (Rattus norvegicus, UniProt P43140).
T2 sequence (P43140 whole entry): T1 sequence (P43140 whole entry)
Briefly: Compound was tested for the displacement of [3H]prazosin from alpha-1 adrenergic receptor of rat whole brain membranes.

The IC50 is the concentration that inhibits the measured activity by half. Low values mean greater potency in that assay, high ones weaker potency in that assay. The term ED50 denotes the dose at which the effect has come halfway, by size or by number of responders. Read a low ED50 as greater potency.

Bounds are passed on as bounds.

D(2) dopamine receptor, sequence (P61169 whole entry): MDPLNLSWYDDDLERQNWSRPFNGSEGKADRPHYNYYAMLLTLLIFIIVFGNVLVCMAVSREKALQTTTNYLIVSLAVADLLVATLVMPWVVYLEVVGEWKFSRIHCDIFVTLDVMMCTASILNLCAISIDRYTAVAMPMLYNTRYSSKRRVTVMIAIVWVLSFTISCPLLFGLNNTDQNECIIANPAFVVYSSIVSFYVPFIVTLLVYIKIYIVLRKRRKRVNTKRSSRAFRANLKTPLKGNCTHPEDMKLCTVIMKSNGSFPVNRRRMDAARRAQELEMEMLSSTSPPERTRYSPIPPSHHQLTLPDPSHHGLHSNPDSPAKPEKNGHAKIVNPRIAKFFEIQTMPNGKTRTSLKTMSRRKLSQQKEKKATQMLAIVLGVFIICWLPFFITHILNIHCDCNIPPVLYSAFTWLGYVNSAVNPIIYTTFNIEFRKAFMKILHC

Turning to `O=C1NCCN1CCN1CCC(c2cn(-c3ccc(F)cc3)c3cc(F)ccc23)CC1`, the IC50 in test [1] came to 2.2 nM; on D(2) dopamine receptor, 36 nM; in test [4], 0.73 nM. Moreover, the 50% effective dose (ED50) in the test on Rattus norvegicus [2] is 0.034 µmol/kg; in the test on Rattus norvegicus [3], 25 µmol/kg; in the test with Rattus norvegicus [5], 0.038 µmol/kg.

For `Cc1nc2sccn2c(=O)c1CCN1CCC(=C(c2ccc(F)cc2)c2ccc(F)cc2)CC1` [RITANSERIN], the ED50 in the test with Rattus norvegicus [6] is 0.1 µmol/kg; with Rattus norvegicus [7], 0.98 µmol/kg; in the test with Rattus norvegicus [8], over 21 µmol/kg; in the test listed under Mus musculus [9] it was over 10 µmol/kg; in the test listed under Mus musculus [10], over 10 µmol/kg. Also, the IC50 in test [11] stood at 47 nM.

The values above are taken from ChEMBL document CHEMBL1125563, “Selective, centrally acting serotonin 5-HT2 antagonists. 1. 2- and 6-substituted 1-phenyl-3-(4-piperidinyl)-1H-indoles” (J Med Chem, 1992).
